Where two headings read alike, the source gives them in different places.
What was measured:
[1] = target: P. aeruginosa CSE (PaCSE) (Pseudomonas aeruginosa, UniProt Q9I6A0); assay: H2S production enzymatic assay, PaCSE; type: biochemical; details: for inhibition of bCSEs (PaCSE): at considerably higher concentrations than for hCSE
[2] = target: S. aureus CSE (SaCSE) (Staphylococcus aureus, UniProt X5E0F1); assay: H2S production enzymatic assay, SaCSE; type: biochemical; details: for inhibition of bCSEs (SaCSE): at considerably higher concentrations than for hCSE
[3] = test system: persisters; assay: Persister assay with H2S donor; type: cell-based
[4] = target: SaCSE (Staphylococcus aureus, UniProt X5E0F1); assay: Microscale Thermophoresis; type: binding
[5] = test system: S. aureus RN4220 (MSSA) and USA300 (MRSA); assay: Antibiotic potentiation; type: cell-based
[6] = test system: P. aeruginosa PA14; assay: Pyocyanin redox state in stationary phase culture; type: cell-based; details: well-aerated PA14; NL1 180 µM for 18 h
Outline: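 Stationary-phase P. aeruginosa PA14 cultures (OD600 ~1.5) were well aerated and treated with test compound at 180 µM for 18 h. Pyocyanin redox state was judged visually by culture colour: blue/green for oxidized, light yellow for reduced. Comparators were untreated wt and a cbs/cse(−) mutant.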

[7] = test system: P. aeruginosa PA14; assay: P. aeruginosa intranasal lung infection model; type: in vivo, Swiss Webster mice; details: for lung bacterial burden, single agent: NL1 or Gm administered separately, lungs collected 5h after infection
[8] = test system: S. aureus USA300; assay: Persister viability under antibiotic challenge; type: cell-based; details: wt cells, ciprofloxacin 10 µg/ml challenge
[9] = Chronic exposure in animal model; type: in vivo; details: stringent animal model
[10] = test system: S. aureus Newman; assay: S. aureus sepsis; type: in vivo, Swiss Webster mice; details: NL1 or Gm alone
[11] = test system: different types of human cells; assay: Toxicity to human cells; type: cell-based; details: various assays
[12] = test system: P. aeruginosa PA14; assay: Persister viability under antibiotic challenge; type: cell-based; details: wt cells, ciprofloxacin 10 µg/ml challenge
Outline: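 Exponentially growing P. aeruginosa PA14 cultures were challenged with ciprofloxacin at 10 µg/ml. The viable cell fraction was followed over time as a killing curve, and the curve tail was taken as the persister population. Data are mean ± SE, n=3.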

[13] = test system: P. aeruginosa PA14 and PAO1; assay: Antibiotic potentiation; type: cell-based
[14] = Aqueous solubility
[15] = target: T1, SaCSE H339A mutant (Staphylococcus aureus, UniProt X5E0F1, H339A); assay: H2S generating activity of SaCSE H339A mutant; type: biochemical, S. aureus; details: for IC50: read-out: IC50 for SaCSE H339A mutant, mean ± SE, n=2
T1 sequence (X5E0F1 1-380 H339A): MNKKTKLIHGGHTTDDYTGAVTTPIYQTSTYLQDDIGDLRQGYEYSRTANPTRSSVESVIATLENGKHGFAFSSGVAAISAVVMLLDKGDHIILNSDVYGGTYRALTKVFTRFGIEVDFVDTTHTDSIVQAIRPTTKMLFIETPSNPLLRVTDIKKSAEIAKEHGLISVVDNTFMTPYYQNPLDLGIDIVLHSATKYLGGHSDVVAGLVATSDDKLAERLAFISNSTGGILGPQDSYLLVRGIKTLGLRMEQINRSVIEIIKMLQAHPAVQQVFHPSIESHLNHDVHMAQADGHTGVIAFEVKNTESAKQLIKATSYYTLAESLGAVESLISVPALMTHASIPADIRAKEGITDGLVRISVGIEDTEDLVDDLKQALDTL

[16] = to approximately the same extent as genetic inactivation of bCSE

NOCC(=O)O [AOAA, aminooxyacetic acid]
inhibition of bCSEs (PaCSE) [1]: capable of inhibiting bCSEs
inhibition of bCSEs (SaCSE) [2]: capable of inhibiting bCSEs

NCCO/C=C/[C@H](N)C(=O)O [AVG, L-aminoethoxyvinylglycine]
inhibition of bCSEs (PaCSE) [1]: capable of inhibiting bCSEs
inhibition of bCSEs (SaCSE) [2]: capable of inhibiting bCSEs

C=CCSSSCC=C [DATS, diallyl trisulfide]
effect of H2S donor on anti-persister effect of NL1 [3]: prevented the anti-persister effect of NL1

NO [HA, hydroxylamine]
inhibition of bCSEs (PaCSE) [1]: capable of inhibiting bCSEs
inhibition of bCSEs (SaCSE) [2]: capable of inhibiting bCSEs

O=C(O)CNC(=O)Cn1c(C(F)(F)F)cc2ccc(Br)cc21 [NL1F3]
IC50 [2]: > 200 µM
apparent KD for SaCSE (MST) [4]: failed

O=C(O)CNC(=O)Cn1ccc2ccc(Br)cc21 [NL1]
sensitization of bCSE-deficient S. aureus RN4220 to Gm ([5]; cse mutant): failed to sensitize
sensitization of wild type S. aureus RN4220 to Gm [5, 16]: enhanced the killing effect of Gm
culture coloration (pyocyanin redox state) [6]: green-blue coloration characteristic of the oxidized pyocyanin
lung bacterial burden, combination with Gm ([7]; NL1 60 mg/kg together with Gm 2 mg/kg subcutaneous, 30 min after infection, lungs 5h after infection): markedly decreased
lung bacterial burden, single agent [7]: did not change significantly
effect on persisters, S. aureus USA300 [8]: eliminated approximately the same amount of persisters as did genetic inactivation of cse/cbs
adverse effects of chronic exposure [9]: No adverse effects
survival, single agent [10]: neither NL1 nor Gm alone increased survival
non-toxic concentration in human cells [11]: at least 25 × of its minimal potentiator concentration
effect on persisters, P. aeruginosa PA14 [12]: eliminated approximately the same amount of persisters as did genetic inactivation of cse/cbs
Kd [4]: ~0.4 µM
sensitization of bCSE-deficient P. aeruginosa PA14 to Gm ([13]; cse mutant): failed to sensitize
sensitization of wild type P. aeruginosa PA14 to Gm [13, 16]: enhanced the killing effect of Gm
aqueous solubility relative to NL3 [14]: higher aqueous solubility than NL3

Cc1oc(Cn2ccc3ccc(Br)cc32)cc1C(=O)O [NL2]
reduction of inhibition in H339A mutant versus wt SaCSE [15]: ~ 70 fold
IC50 [15]: 154 ± 94.8 µM
aqueous solubility relative to NL3 [14]: higher aqueous solubility than NL3

O=C(O)c1cc(Cn2ccc3ccc(-c4cc5cccc(Cl)c5s4)cc32)[nH]n1 [NL3]
IC50 ([1]; read-out: IC50 for PaCSE, L-cysteine at 100 μM): 1.2 µM
IC50 ([2]; read-out: IC50 for SaCSE, L-cysteine at 100 μM): 0.7 µM
IC50 [15]: 1.7 ± 0.1 µM

[Na+].[SH-] [NaHS, reference compound]
effect of exogenous sulfide on Gm potentiation by NL1, S. aureus RN4220 [5]: largely suppressed Gm potentiation
effect of exogenous sulfide on Gm potentiation by NL1, P. aeruginosa PA14 [13]: largely suppressed Gm potentiation

gentamycin [Gm, reference compound]
lung bacterial burden, single agent [7]: did not change significantly
survival, single agent [10]: neither NL1 nor Gm alone increased survival

Reference: PMC10723041 (Science (New York, N.Y.), 2021)
